The source of these data is ChEMBL document CHEMBL4265915, “b-Annulated 1,4-dihydropyridines as Notch inhibitors” (Bioorg Med Chem Lett, 2018).

pIC50: −log10 of the molar value.

Experiment [1] addresses T1, Neurogenic locus notch homolog protein 1 (Homo sapiens, UniProt P46531). The experiment in a line: Inhibition of Notch1 deltaE mutant (unknown origin) expressed in HEK293 cells after 16 hrs by […] luciferase reporter gene assay. The experiment is classed as cell-based. (The colour change of resazurin is a common sign of viable cells or microbes.)
Target sequence in this assay (P46531 19-2555 limits assumed): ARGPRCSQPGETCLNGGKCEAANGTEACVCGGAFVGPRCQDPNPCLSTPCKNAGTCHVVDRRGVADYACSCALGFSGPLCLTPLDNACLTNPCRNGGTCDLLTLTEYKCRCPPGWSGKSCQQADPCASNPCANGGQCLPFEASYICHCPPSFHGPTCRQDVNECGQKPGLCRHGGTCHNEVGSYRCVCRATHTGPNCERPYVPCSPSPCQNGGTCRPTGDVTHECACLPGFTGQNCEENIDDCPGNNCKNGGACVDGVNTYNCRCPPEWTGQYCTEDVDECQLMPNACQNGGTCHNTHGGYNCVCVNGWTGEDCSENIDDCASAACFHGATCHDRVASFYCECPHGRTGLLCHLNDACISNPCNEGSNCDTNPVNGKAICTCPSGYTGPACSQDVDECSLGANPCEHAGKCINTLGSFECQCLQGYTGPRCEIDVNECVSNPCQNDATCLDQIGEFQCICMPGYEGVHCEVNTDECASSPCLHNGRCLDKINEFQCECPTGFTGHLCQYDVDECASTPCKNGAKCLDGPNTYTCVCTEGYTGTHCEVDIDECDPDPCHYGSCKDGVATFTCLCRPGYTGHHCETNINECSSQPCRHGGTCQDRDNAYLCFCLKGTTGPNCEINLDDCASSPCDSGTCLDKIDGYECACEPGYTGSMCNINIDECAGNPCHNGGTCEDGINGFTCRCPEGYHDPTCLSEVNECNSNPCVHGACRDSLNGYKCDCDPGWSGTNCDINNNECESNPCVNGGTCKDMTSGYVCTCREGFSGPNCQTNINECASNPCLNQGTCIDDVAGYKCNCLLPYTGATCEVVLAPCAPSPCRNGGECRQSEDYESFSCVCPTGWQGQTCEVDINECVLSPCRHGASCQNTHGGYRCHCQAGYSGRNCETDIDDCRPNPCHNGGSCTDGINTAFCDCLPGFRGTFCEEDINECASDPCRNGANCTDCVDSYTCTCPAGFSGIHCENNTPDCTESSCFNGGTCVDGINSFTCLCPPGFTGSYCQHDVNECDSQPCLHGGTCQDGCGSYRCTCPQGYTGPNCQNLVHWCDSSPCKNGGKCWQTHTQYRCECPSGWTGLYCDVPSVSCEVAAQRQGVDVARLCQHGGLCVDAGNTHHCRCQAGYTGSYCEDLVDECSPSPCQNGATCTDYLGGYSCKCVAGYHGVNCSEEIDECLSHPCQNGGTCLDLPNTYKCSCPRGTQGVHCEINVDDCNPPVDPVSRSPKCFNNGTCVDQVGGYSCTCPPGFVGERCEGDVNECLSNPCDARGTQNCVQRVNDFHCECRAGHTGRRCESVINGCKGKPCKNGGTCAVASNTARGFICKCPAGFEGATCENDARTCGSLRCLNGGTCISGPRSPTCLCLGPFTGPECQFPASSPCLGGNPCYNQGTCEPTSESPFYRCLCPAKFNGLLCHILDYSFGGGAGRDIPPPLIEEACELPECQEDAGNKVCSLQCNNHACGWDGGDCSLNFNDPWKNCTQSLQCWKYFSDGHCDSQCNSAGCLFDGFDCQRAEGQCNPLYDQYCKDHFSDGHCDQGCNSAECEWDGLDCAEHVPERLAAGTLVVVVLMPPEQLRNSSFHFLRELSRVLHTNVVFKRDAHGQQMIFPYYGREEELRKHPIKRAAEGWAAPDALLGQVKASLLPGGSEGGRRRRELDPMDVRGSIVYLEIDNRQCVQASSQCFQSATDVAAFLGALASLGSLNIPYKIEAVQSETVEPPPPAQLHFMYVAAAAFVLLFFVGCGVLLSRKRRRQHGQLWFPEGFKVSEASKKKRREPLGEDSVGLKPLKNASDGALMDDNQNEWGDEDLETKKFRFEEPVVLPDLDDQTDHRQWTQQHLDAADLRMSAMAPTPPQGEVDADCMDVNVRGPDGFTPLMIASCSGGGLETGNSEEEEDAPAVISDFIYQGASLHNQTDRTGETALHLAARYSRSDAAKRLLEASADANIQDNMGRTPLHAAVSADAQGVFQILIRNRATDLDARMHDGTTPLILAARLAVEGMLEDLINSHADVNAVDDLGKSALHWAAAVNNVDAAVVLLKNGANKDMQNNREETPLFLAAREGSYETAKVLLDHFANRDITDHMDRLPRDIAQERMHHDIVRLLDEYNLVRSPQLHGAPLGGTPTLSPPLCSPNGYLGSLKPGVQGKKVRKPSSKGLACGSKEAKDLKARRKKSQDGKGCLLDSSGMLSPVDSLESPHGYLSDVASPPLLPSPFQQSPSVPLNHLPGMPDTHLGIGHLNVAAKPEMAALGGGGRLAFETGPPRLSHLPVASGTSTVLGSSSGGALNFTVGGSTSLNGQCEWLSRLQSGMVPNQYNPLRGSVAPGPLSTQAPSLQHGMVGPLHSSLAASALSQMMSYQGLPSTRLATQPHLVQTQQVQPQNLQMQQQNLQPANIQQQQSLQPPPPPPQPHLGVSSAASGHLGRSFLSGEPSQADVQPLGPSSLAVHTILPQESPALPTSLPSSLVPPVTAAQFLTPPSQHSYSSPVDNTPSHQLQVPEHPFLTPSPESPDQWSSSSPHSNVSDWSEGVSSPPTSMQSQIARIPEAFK
Experiment [2] concerns the target T1, Neurogenic locus notch homolog protein 1. Description: Potency index, ratio of FLI-06 IC50 to compound IC50 for inhibition of Notch1 deltaE mutant (unknown origin).
Target sequence in this assay (P46531 whole entry): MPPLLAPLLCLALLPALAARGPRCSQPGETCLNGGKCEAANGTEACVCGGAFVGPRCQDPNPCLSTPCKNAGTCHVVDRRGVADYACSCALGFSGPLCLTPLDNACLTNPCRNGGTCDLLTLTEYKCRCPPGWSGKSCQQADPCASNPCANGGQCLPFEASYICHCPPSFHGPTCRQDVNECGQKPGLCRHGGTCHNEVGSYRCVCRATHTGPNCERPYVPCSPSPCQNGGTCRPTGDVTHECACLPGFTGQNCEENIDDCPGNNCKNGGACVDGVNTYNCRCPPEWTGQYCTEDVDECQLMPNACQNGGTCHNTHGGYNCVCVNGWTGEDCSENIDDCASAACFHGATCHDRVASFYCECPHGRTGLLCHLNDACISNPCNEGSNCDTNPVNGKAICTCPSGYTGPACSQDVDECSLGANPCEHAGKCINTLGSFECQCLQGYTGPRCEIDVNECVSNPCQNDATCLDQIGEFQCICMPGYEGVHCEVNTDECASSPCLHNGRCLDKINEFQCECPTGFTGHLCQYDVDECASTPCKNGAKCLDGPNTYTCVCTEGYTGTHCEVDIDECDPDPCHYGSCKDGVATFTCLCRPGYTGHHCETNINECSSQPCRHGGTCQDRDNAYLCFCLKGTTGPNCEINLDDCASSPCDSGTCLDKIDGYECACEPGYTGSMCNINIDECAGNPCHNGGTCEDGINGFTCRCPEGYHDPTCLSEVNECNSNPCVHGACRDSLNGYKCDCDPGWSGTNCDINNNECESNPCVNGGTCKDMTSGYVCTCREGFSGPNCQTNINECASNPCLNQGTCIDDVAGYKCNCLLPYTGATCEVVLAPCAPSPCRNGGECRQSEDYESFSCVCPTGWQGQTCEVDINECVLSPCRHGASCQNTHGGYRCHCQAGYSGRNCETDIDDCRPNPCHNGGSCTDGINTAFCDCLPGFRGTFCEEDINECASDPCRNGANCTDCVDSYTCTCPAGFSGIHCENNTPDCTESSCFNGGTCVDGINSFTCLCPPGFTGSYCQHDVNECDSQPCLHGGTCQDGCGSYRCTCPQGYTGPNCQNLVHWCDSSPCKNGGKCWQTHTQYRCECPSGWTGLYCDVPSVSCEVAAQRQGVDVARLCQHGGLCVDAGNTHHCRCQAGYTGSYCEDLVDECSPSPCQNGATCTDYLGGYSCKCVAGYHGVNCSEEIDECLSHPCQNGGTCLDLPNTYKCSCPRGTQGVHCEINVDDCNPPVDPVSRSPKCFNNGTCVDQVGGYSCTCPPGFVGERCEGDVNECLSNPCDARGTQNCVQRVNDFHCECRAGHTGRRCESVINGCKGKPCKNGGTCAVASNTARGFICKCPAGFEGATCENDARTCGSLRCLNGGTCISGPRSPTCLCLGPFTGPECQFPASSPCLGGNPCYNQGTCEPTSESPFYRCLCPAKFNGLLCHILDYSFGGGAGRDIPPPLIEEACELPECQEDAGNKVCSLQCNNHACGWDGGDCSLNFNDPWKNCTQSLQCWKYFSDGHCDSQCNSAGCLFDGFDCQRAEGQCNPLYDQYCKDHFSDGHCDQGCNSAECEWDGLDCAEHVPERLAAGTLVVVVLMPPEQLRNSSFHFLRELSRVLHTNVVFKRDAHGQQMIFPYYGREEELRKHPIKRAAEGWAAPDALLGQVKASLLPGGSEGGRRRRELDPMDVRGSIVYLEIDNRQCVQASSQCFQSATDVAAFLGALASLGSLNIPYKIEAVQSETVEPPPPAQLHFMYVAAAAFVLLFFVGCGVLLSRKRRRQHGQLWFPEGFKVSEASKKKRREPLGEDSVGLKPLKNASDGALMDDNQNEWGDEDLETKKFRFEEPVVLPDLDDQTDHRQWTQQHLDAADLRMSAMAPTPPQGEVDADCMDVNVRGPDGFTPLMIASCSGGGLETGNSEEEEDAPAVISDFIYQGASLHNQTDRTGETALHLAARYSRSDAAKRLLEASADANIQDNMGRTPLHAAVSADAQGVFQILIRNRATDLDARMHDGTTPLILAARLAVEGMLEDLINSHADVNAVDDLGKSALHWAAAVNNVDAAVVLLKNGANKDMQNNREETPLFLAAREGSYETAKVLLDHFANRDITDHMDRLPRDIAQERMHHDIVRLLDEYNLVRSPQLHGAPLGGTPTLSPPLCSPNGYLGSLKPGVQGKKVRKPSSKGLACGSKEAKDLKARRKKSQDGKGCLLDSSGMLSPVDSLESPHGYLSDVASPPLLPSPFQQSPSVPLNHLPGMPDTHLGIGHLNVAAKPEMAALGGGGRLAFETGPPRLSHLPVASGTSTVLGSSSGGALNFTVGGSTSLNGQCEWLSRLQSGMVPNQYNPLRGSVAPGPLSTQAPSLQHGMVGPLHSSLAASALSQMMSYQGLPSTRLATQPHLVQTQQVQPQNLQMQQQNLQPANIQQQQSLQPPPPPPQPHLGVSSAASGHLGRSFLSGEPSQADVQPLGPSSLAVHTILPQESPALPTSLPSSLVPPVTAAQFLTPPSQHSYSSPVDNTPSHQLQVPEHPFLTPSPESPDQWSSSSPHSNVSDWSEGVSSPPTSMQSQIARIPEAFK
For experiment [3], the system named is HCT-116. The experiment in a line: Antiproliferative activity against human HCT116 cells after 72 hrs by SYBR green dye based fluorescence assay. Format: functional, cell-based. The note with it: for pIC50: HCT-116, 72 h. In outline: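 HCT-116 colon cancer cells were incubated for 72 h with a concentration series of test agent, with a vehicle-treated control. Proliferation was measured, and the IC50 was derived from the dose-response curve.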

Experiment [4] relates to HCT-116. Description: Potency index, ratio of DAPM IC50 to compound IC50 for antiproliferative activity against human HCT116 cells. The experiment is classed as functional.

Broadly, the pIC50 is −log10 of the IC50, conventionally taken in molar units. In experiment [1], `CC1=C(C(=O)OCC2CCN(C(=O)OC(C)(C)C)CC2)C(c2cccc(C(F)(F)F)c2)C2=C(CC(C)(C)CC2=O)N1` (configuration not stated) showed a pIC50 of 6.12.
Turning to `CC1=C(C(=O)OCC2CCN(C(=O)OC(C)(C)C)CC2)[C@H](c2cccc(Br)c2)C2=C(CC(C)(C)CC2=O)N1`, the Ratio IC50 in experiment [2] came to 20; in the experiment with HCT-116 [4] it was 55. The Activity result with HCT-116 [3] is “Dose-dependent effect”. Further, the results for the pIC50 (with HCT-116 [3]; in experiment [1]) were 6.66 and 6.89, respectively.
`CC1=C(C(=O)OCc2cnccn2)C(c2cccc(Br)c2)C2=C(CC(C)(C)CC2=O)N1` (configuration not stated) gave a pIC50 in experiment [1] of 6.07.
`CC1=C(C(=O)OC23CC4CC(CC(C4)C2)C3)C(c2cccc(Br)c2)C2=C(CC(C)(C)CC2=O)N1` (configuration not stated): the pIC50 in experiment [1] is less than 5.00.
Compound `CC1=C(C(=O)OCC2CCN(C(=O)OC(C)(C)C)CC2)C(c2cc(Cl)cc(Cl)c2)C2=C(CC(C)(C)CC2=O)N1` (configuration not stated) had a pIC50 in experiment [1] of 6.19.
Turning to `CC1=C(C(=O)OC2CCCCC2)C(c2ccc3c(c2)OCCO3)C2=C(CC(C)(C)CC2=O)N1` (configuration not stated), the pIC50 in experiment [1] was 4.91.
Same read-out and setting: in the case of `CC1=C(C(=O)OC2CCCCC2)C(c2cccc(Br)c2)C2=C(CC(C)(C)CC2=O)N1` (configuration not stated) it was 5.38; in that of `CC1=C(C(=O)OCC2CCN(C(=O)OC(C)(C)C)CC2)C(c2ccc(-c3ccccc3)cc2)C2=C(CC(C)(C)CC2=O)N1` (configuration not stated), less than 5.00; in that of `CC1=C(C(=O)OCC2CCN(C(=O)OC(C)(C)C)CC2)C(c2ccc3ccccc3n2)C2=C(CC(C)(C)CC2=O)N1` (configuration not stated), 6.48.
The same measure, in the same setting: in the case of `CC1=C(C(=O)OCC2CCN(C(=O)OC(C)(C)C)CC2)C(c2cccc(C(C)C)c2)C2=C(CC(C)(C)CC2=O)N1` (configuration not stated) it was 5.48.
The same measure, in the same setting: in the case of `CC1=C(C(=O)OCC2CCN(C(=O)OC(C)(C)C)CC2)C(c2cccc([N+](=O)[O-])c2)C2=C(CC(C)(C)CC2=O)N1` (configuration not stated) it was less than 5.00.
In the case of `CC1=C(C(=O)OC2CCCCC2)C(c2ccc([N+](=O)[O-])cc2)C2=C(CC(C)(C)CC2=O)N1` (configuration not stated), in the experiment on HCT-116 [3], the Activity result is “Dose-dependent effect” and the negative logarithm of the IC50 (pIC50) is 5.74. This compound also had a pIC50 in experiment [1] of 5.60.
In experiment [1], `CC1=C(C(=O)OC2CCCCC2)C(c2cccc(C#N)c2)C2=C(CC(C)(C)CC2=O)N1` (configuration not stated) showed a pIC50 of 4.36.
The same measure, in the same setting: in the case of `CC1=C(C(=O)OCC2CCN(C(=O)OC(C)(C)C)CC2)C(c2cccc(-c3ccc4[nH]ccc4c3)c2)C2=C(CC(C)(C)CC2=O)N1` (configuration not stated) it was 6.11; in that of `CC1=C(C(=O)OCCC2CCN(C(=O)OC(C)(C)C)CC2)C(c2cccc(Br)c2)C2=C(CC(C)(C)CC2=O)N1` (configuration not stated), 5.53; in that of `CC1=C(C(=O)OC2CCCCC2)C(c2cccc(C(F)(F)F)c2)C2=C(CC(C)(C)CC2=O)N1` (configuration not stated), 4.83.
The same measure, in the same setting: in the case of `CC1=C(C(=O)OCC2CCN(C(=O)OC(C)(C)C)CC2)C(c2ccc3c(c2)OCCO3)C2=C(CC(C)(C)CC2=O)N1` (configuration not stated) it was 5.82.
Turning to `COC(=O)[C@@H](NC(=O)[C@H](C)NC(=O)Cc1cc(F)cc(F)c1)c1ccccc1`, in the experiment on HCT-116 [3], the Activity entry is “Dose-dependent effect” and the pIC50 is 4.92.
Turning to `CC1=C(C(=O)OCC2CCN(C(=O)OC(C)(C)C)CC2)C(c2ccc(Br)cc2F)C2=C(CC(C)(C)CC2=O)N1` (configuration not stated), in experiment [1], the pIC50 was less than 5.00.
The same measure, in the same setting: in the case of `CC1=C(C(=O)OCC2CCN(C(=O)OC(C)(C)C)CC2)C(c2cccc(C#N)c2)C2=C(CC(C)(C)CC2=O)N1` (configuration not stated) it was 6.66; in that of `CC1=C(C(=O)OCc2ccc(C(C)(C)C)cc2)C(c2cccc(Br)c2)C2=C(CC(C)(C)CC2=O)N1` (configuration not stated), 5.37.
For the compound `CC1=C(C(=O)O[C@H](CC#N)c2ccccc2)C(c2cccc(Br)c2)C2=C(CC(C)(C)CC2=O)N1` (some centres not stated), the pIC50 in experiment [1] was less than 5.00.
In the case of `CC1=C(C(=O)OCC2CCN(C(=O)OC(C)(C)C)CC2)C(c2cccc(Br)c2)C2=C(CC(C)(C)CC2=O)N1` (configuration not stated), the pIC50 in experiment [1] was 6.44.
Same read-out and setting: in the case of `CC1=C(C(=O)OCC2CCN(C(=O)OC(C)(C)C)CC2)[C@@H](c2cccc(Br)c2)C2=C(CC(C)(C)CC2=O)N1` it was 5.59; in that of `CC1=C(C(=O)OC2CCN(C(=O)OC(C)(C)C)CC2)C(c2cccc(Br)c2)C2=C(CC(C)(C)CC2=O)N1` (configuration not stated), less than 5.00.
